The text below walks through data of ChEMBL document CHEMBL1143520, “Bicyclic amidine inhibitors of nitric oxide synthase: discovery of perhydro-iminopyrindine and perhydro-iminoquinoline as potent, orally active inhibitors of inducible nitric oxide synthase” (Bioorg Med Chem Lett, 2005).

pIC50: −log10 of the molar value.

The target in one test is Nitric oxide synthase 1 (Homo sapiens, UniProt P29475). As to the kind of experiment: Inhibitory activity against human Neuronal nitric oxide synthase (nNOS).
In another test the target is T1, Nitric oxide synthase 3 (Homo sapiens, UniProt P29474).
T1 sequence (P29474 whole entry): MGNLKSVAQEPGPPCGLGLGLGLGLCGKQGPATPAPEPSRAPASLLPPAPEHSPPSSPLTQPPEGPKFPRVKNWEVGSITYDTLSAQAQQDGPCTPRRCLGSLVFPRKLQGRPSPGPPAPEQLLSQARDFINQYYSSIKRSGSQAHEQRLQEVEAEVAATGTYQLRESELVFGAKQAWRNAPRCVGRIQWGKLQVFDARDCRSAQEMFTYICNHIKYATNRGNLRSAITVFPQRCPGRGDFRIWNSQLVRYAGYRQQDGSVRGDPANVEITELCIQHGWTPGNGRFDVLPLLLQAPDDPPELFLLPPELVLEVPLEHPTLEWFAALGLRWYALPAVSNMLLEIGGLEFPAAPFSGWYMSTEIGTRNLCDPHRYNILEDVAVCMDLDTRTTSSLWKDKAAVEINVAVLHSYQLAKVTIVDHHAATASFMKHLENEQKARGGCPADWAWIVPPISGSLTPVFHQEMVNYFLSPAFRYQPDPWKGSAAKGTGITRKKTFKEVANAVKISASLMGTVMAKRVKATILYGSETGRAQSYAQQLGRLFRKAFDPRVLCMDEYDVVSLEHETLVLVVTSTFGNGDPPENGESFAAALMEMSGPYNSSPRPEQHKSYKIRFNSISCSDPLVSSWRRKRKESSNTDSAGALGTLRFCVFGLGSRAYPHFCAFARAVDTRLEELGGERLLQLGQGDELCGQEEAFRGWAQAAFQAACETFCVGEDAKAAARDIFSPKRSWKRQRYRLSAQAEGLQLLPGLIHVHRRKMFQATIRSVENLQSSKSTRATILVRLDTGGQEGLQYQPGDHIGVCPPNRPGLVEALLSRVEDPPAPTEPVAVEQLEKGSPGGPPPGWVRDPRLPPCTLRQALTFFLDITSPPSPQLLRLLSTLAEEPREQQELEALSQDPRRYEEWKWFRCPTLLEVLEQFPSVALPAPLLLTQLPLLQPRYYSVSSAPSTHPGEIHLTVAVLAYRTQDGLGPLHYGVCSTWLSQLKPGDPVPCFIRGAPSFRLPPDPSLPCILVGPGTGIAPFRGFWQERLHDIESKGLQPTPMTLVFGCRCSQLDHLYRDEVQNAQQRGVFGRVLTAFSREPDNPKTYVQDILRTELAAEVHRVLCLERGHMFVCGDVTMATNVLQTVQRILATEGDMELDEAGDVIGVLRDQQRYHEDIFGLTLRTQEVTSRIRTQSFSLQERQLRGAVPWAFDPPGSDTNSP
In words: Inhibitory activity against human Endothelial nitric oxide synthase (eNOS).

The target of test [1] is Nitric oxide synthase (inducible and endothelial) (Homo sapiens) (UniProt P35228+P29474). As to the kind of experiment: Selectivity measured as the ratio of eNOS IC50/iNOS IC50. In kind it is protein assay.
The target of test [2] is Nitric oxide synthase, inducible (Homo sapiens, UniProt P35228). As to the kind of experiment: Inhibitory activity against human Inducible nitric oxide synthase (iNOS).
Test [3] has as its system Rattus norvegicus. In words: Effective dose causing 50% reduction in plasma nitrite relative to control animals after intravenous administration in LPS treated rats. In kind it is functional. The gist of the method: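 Rat endotoxin model: LPS challenge, then iv dosing 2 h after LPS. Plasma collected 5 h after LPS. Nitrate converted to nitrite with nitrate reductase, then total nitrite/nitrate measured fluorometrically.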

Test [4] concerns Rattus norvegicus. In words: Percentage inhibition of plasma nitrite/nitrate after peroral administration of 10 mg/kg of compound to rats 16 hr prior to LPS treating. It is filed as functional. To be noted: route oral. The gist of the method:
(§1)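 Rats given 10 mg/kg po at set times before LPS challenge. Plasma nitrate/nitrite measured 5 h after LPS: nitrate reduced to nitrite by nitrate reductase, then fluorometric nitrite read-out. Reported as % inhibition of plasma NOx.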

For test [5], the system named is Rattus norvegicus. As to the kind of experiment: Percentage inhibition of plasma nitrite/nitrate after peroral administration of 10 mg/kg of compound to rats 1 hr prior to LPS treating. In kind it is functional. To be noted: route oral. The gist of the method:
as §1

Test [6] deals with Rattus norvegicus. In words: Percentage inhibition of plasma nitrite/nitrate after peroral administration of 10 mg/kg of compound to rats 2 hr prior to LPS treating. It is filed as functional. To be noted: route oral. An outline of the steps:
as §1

The subject of test [7] is Rattus norvegicus. In words: Percentage inhibition of plasma nitrite/nitrate after peroral administration of 10 mg/kg of compound to rats 4 hr prior to LPS treating. It is filed as functional. To be noted: route oral. The gist of the method: as §1

Chain of Nitric oxide synthase, inducible (P35228 whole entry): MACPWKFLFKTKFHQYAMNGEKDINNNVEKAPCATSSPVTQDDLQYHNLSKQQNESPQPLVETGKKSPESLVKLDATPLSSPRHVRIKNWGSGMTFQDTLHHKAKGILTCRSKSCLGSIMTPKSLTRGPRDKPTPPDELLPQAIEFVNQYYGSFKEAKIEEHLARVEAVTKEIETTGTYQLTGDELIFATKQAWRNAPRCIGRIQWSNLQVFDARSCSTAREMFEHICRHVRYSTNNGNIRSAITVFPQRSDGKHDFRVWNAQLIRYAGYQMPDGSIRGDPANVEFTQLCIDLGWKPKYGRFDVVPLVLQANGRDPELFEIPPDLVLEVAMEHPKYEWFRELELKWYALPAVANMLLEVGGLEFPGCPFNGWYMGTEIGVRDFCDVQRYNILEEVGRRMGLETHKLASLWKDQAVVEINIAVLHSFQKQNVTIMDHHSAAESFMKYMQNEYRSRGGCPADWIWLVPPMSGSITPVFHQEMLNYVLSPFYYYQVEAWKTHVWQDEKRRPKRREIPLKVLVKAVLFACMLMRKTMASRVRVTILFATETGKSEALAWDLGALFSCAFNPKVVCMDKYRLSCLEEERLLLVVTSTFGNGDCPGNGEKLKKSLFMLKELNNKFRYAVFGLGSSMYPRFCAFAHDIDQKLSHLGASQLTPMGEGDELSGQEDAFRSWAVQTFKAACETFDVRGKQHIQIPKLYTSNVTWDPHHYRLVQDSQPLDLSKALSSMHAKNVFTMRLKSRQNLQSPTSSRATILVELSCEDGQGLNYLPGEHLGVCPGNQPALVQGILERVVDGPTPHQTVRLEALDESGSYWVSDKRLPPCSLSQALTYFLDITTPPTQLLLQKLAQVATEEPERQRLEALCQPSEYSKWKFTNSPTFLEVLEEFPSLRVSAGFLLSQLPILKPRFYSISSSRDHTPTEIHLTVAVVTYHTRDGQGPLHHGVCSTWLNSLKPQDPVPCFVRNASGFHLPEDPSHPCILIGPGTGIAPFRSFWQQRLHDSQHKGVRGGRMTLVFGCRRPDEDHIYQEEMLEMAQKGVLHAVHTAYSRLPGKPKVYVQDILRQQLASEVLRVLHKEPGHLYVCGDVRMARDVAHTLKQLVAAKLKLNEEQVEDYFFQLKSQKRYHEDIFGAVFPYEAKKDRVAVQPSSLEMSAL
Chain of Nitric oxide synthase 1 (P29475 whole entry): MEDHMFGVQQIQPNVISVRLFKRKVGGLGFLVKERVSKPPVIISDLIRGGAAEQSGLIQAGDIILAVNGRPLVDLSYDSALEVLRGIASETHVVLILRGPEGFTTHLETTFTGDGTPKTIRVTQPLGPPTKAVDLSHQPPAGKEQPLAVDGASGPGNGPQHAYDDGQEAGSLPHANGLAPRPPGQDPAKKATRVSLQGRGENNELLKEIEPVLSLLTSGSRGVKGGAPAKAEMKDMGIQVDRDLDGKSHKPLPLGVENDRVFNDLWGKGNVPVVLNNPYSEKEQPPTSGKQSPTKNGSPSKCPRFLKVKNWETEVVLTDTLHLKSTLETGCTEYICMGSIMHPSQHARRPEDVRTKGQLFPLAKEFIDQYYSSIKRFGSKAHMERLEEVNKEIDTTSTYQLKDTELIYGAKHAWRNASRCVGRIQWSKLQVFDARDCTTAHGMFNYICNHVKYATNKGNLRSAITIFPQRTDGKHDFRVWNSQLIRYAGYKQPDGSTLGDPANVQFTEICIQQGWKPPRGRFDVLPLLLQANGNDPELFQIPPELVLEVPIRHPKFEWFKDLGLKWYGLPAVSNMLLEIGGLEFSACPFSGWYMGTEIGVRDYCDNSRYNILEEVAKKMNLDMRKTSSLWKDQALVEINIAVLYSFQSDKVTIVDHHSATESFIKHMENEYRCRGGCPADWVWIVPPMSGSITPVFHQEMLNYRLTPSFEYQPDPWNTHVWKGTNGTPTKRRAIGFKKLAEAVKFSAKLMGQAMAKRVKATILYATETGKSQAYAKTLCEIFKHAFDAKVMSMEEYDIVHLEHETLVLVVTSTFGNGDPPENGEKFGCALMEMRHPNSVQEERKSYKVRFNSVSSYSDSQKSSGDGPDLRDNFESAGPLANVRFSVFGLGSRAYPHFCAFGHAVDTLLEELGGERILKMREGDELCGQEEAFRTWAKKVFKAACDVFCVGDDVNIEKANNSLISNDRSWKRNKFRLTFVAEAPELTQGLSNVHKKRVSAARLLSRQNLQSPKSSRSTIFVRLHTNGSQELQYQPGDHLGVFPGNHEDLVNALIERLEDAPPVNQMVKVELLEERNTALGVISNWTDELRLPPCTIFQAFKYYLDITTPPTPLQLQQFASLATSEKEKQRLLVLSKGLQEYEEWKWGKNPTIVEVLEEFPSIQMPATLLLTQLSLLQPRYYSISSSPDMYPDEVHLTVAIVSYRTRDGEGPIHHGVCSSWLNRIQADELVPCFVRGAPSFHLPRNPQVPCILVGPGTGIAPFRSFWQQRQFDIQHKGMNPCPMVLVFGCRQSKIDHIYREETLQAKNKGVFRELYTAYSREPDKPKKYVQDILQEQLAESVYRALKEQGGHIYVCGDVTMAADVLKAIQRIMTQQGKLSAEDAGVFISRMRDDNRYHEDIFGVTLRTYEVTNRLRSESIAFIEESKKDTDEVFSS

`NC1=Nc2ccccc2CC1`: the pIC50 (as a rule, the IC50 on a negative log10 scale, so that one unit is a factor of ten) against Nitric oxide synthase 1 is 5.31; against Nitric oxide synthase 3, 4.07; in test [2] it was 4.85. Besides, in test [1], the Selectivity came out at 6.1.

For the compound `C[C@@H]1CC(N)=N[C@@H]2CCC[C@H]12` (stereo in doubt; 10) [listing 1 of 2 here], in test [1], the Selectivity came out at 31.

With `C[C@H]1CC(N)=N[C@H]2CCC[C@H]21`, the results for the pIC50 (on Nitric oxide synthase 1; on Nitric oxide synthase 3; in test [2]) were 7.44, 6.06 and 6.88, respectively. The Selectivity in test [1] worked out at 6.5.

In the case of `CC1CCN=C(N)C1` (configuration not stated), it took a dose of 0.5 mg/kg to reach the 50% effect level in the test on Rattus norvegicus [3] (ED50). Also, the pIC50 in test [2] is 7.43.

`NC1=N[C@H]2CCCC[C@@H]2CC1`: the pIC50 at Nitric oxide synthase 1 was 6.28; against Nitric oxide synthase 3, 5.26; in test [2], 6.28.

As for `C[C@@H]1CC(N)=N[C@H]2CCCC[C@@H]12`, the pIC50 is 6.72 on Nitric oxide synthase 1, 5.70 against Nitric oxide synthase 3 and 7.42 in test [2]. The Selectivity in test [1] came out at 52.

As for `C[C@@H]1CC(N)=N[C@@H]2CCC[C@H]12` (stereo in doubt; 10a) [listing 1 of 2 here], the Selectivity in test [1] was found to be 40.

With `C[C@@H]1CC(N)=N[C@@H]2CCC[C@H]12` (stereo in doubt; 10) [listing 2 of 2 here], the pIC50 was 7.51 on Nitric oxide synthase 1, 6.33 on Nitric oxide synthase 3 and 7.82 in test [2].

Regarding `C[C@@H]1CC(N)=N[C@@H]2CCC[C@H]12` (stereo in doubt; 10a) [listing 2 of 2 here], the pIC50 against Nitric oxide synthase 1 is 7.68; against Nitric oxide synthase 3 it was 6.44; in test [2], 8.05. The ED50 (usually the midpoint of the dose-response relation) with Rattus norvegicus [3] is 0.25 mg/kg. For the same compound, the inhibition in vivo – broadly, the change of the read-out against control, counted positive when it falls – at 10 mg/kg with Rattus norvegicus [4] turned out to be 39%; in the test on Rattus norvegicus [5] it was 95%; in the test with Rattus norvegicus [6], 80%; with Rattus norvegicus [7] it was 52%.

As to `C[C@@H]1CC(N)=N[C@@H]2CCCCC[C@H]12`, the results for the pIC50 (on Nitric oxide synthase 1; at Nitric oxide synthase 3; in [2]) were 5.89, 5.35 and 6.07, respectively. In addition, the Selectivity in test [1] turned out to be 5.2.

Turning to `NC1=N[C@H]2CCCC[C@H]2CC1`, the pIC50 on Nitric oxide synthase 1 is 6.61; against Nitric oxide synthase 3, 4.90; in [2], 6.73. Also, the Selectivity in [1] came to 67.

With `C[C@H]1CC(N)=N[C@H]2CCCC[C@H]21`, the pIC50 is 6.21 against Nitric oxide synthase 1, under 5.30 at Nitric oxide synthase 3 and under 5.30 in test [2].

Take `C[C@@H]1CC(N)=N[C@@H]2CCCC[C@H]12`: the pIC50 against Nitric oxide synthase 1 is 7.28; against Nitric oxide synthase 3 it was 6.08; in test [2] it was 7.66. The same compound yielded an ED50 with Rattus norvegicus [3] of 0.19 mg/kg. Moreover, the inhibition in vivo at 10 mg/kg came out at 42% with Rattus norvegicus [4], 57% in the test with Rattus norvegicus [5], 69% in the test with Rattus norvegicus [6] and 74% in the test on Rattus norvegicus [7]. Also, the Selectivity in test [1] was 37.

`N=C1CCCCN1`: the pIC50 against Nitric oxide synthase 3 is 6.20; in [2] it was 6.52.
